The values below come from ChEMBL document CHEMBL4219162, “Adamantane amine-linked chloroquinoline derivatives as chloroquine resistance modulating agents in Plasmodium falciparum” (Bioorg Med Chem Lett, 2018).

A short description of data set [1]: Selectivity index, ratio of IC50 for CHO cells to IC50 for chloroquine-resistant Plasmodium falciparum K1 infected in normal type A human erythrocytes. The format is toxicity, cell-based. The note with it: Chinese hamster; read-out: Ratio IC50. An outline of the steps: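 Selectivity index computed as IC50 in Chinese hamster ovary cells, measured by MTT reduction to formazan, divided by IC50 against K1 from the pLDH assay.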

Data set [2] deals with Plasmodium falciparum. Description: Antimalarial activity against chloroquine-resistant Plasmodium falciparum K1 infected in normal type A human erythrocytes incubated for 72 hrs by spectrophotometry based parasite lactate dehydrogenase assay. Particulars: K1, 72 h. The format is functional, organism-based. A digest of the protocol:
(§1)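 Modified parasite lactate dehydrogenase (pLDH) assay run in parallel on CQ-sensitive NF54 and CQ-resistant K1 strains, with chloroquine as positive control. […], 37 °C, and the readout gave IC50.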

Data set [3] can be described thus: Resistance index, ratio of IC50 for chloroquine-resistant Plasmodium falciparum K1 infected in normal type A human erythrocytes to IC50 for chloroquine-sensitive Plasmodium falciparum NF54 infected in normal type A human erythrocytes. Type of data set: functional. A digest of the protocol: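 Resistance index computed as IC50 against K1 divided by IC50 against NF54, both from the pLDH assay.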

The subject of data set [4] is Plasmodium falciparum. Briefly: Antimalarial activity against chloroquine-sensitive Plasmodium falciparum NF54 infected in normal type A human erythrocytes incubated for 72 hrs by spectrophotometry based parasite lactate dehydrogenase assay. Type of data set: functional, organism-based. Particulars: NF54, 72 h. An outline of the steps:
as §1

For data set [5], the system named is CHO. Description: Cytotoxicity against CHO cells by MTT assay. Type of data set: cell-based. The note with it: Cricetulus griseus. An outline of the steps: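 Chinese hamster ovary cell growth and survival read by viable-cell reduction of yellow MTT to purple-blue formazan. IC50 derived. Emetine served as the cytotoxic reference drug.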
(Tetrazolium assays rely on reduction of a dye to a coloured formazan, in cell work by metabolically active cells.)

Data set [6] can be described thus: Reversal modification index, ratio of IC50 for chloroquine-resistant Plasmodium falciparum K1 infected in normal type A human erythrocytes to IC50 for chloroquine-sensitive Plasmodium falciparum NF54 infected in normal type A human erythrocytes relative to […]. Type of data set: functional. A digest of the protocol:
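Reversal modification index taken as the resistance index (IC50 K1/IC50 NF54) of each compound relative to the resistance index of chloroquine.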

Data set [7] relates to Plasmodium falciparum. Description: Potency index, ratio of IC50 for […] to IC50 for test compound for antimalarial activity against chloroquine-resistant Plasmodium falciparum K1 infected in normal type A human erythrocytes incubated for 72 hrs by spectrophotometry based parasite lactate dehydrogenase assay. The format is functional.
Data set [8] is described as follows: Aqueous stability of the compound in pH 7.4 HEPES-buffer at 1 mg/ml at 37 degC after 72 hrs by UV spectroscopic method. Type of data set: physicochemical. Particulars: pH 7.4, 72 h. An outline of the steps: (§2)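 Test compound at 1 mg/ml in aqueous HEPES-containing buffer, held at 37 °C for 72 h to check for degradation. pH 7.4 matches the pLDH antimalarial assay medium. pH 4.5 approximates the parasite's acidic digestive vacuole. Conditions mirror the pLDH assay procedure.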

Data set [9] is described as follows: Aqueous stability of the compound in pH 4.5 HEPES-buffer at 1 mg/ml at 37 degC after 72 hrs by UV spectroscopic method. The format is physicochemical. Particulars: pH 4.5, 72 h. A digest of the protocol:
as §2

One may read the IC50 as the concentration that inhibits the measured activity by half. Low values mean inhibition by little substance, high ones a need for much substance. In the case of `OC12CC3CC(CC(C3)N1CCCCCCNc1ccnc3cc(Cl)ccc13)C2`, in data set [1], the selectivity ratio turned out to be 285. The IC50 in data set [2] was 284 nM; in data set [4], 112 nM; in [5], 80800 nM. Further, the “Ratio IC50” value in data set [3] is 3.81; in data set [6], 10.09.

Turning to `Clc1ccc2c(NCCCCCCN=C3C4CC5CC(C4)CC3C5)ccnc2c1`, the selectivity ratio in data set [1] was found to be 104. Further, the results for the IC50 in data set [2], in data set [4] and in data set [5] were 1580 nM, 113 nM and > 103000 nM, respectively. The “Ratio IC50” value in data set [3] is 14.02; in data set [6], 2.74.

In data set [5], `CC[C@H]1CN2CCc3cc(OC)c(OC)cc3[C@@H]2C[C@@H]1C[C@H]1NCCc2cc(OC)c(OC)cc21` [EMETINE] returned an IC50 of 130 nM.

For the molecule `OC12C3C4CC5C6C4C1C6C(C53)N2CCNc1ccnc2cc(Cl)ccc12` (centres undefined), the selectivity ratio in [1] worked out at 131. Also, the figures for the IC50 in data set [2] and in [4] were 72.6 nM and 9.84 nM, respectively. Further, the “Ratio IC50” value in [3] is on record as 7.36; in data set [6], 5.22.

As to `Clc1ccc2c(NCCCCN=C3C4CC5CC(C4)CC3C5)ccnc2c1`, the selectivity ratio in data set [1] is 73. The IC50 in [2] turned out to be 784 nM; in data set [4] it was 108 nM; in data set [5], 57100 nM. Moreover, the “Ratio IC50” value in data set [3] was 7.23; in data set [6] it was 5.32.

For the molecule `OC12CC3CC(CC(C3)N1CCCNc1ccnc3cc(Cl)ccc13)C2`, in [1], the selectivity ratio stood at 467. Moreover, the IC50 in [2] turned out to be 96.8 nM; in [4], 22.3 nM; in data set [5], 45200 nM. Also, the “Ratio IC50” value in data set [3] is recorded as 4.34; in [7] it was 3 - 4; in data set [6] it was 8.86.

`CCN(CC)CCCC(C)Nc1ccnc2cc(Cl)ccc12` (centres undefined) [CHLOROQUINE]: in data set [5], half-maximal inhibition (IC50) required 57800 nM.

For the molecule `Clc1ccc2c(NCCN=C3C4CC5CC(C4)CC3C5)ccnc2c1`, in data set [1], the selectivity ratio stood at 1050. Besides, the IC50 in data set [2] is 93.8 nM; in [4], 26.3 nM; in [5], 98500 nM. In addition, the “Ratio IC50” value in data set [3] is 3.56; in data set [7] it was 3 - 4; in data set [6] it was 10.8.

On to `OC12CC3CC(CC(C3)N1CCCCNc1ccnc3cc(Cl)ccc13)C2`, for which the selectivity ratio in data set [1] came to 191. Moreover, the IC50 came out at 198 nM in data set [2], 33.9 nM in data set [4] and 37900 nM in data set [5]. The “Ratio IC50” value in [3] is reported as 5.84; in data set [6], 6.59.

In the case of `OC12CC3CC(CC(C3)N1CCNc1ccnc3cc(Cl)ccc13)C2`, in [1], the selectivity ratio was > 2820. Moreover, the IC50 in [2] is 98.9 nM; in [4], 46.9 nM; in data set [5], > 279000 nM. Moreover, the “Ratio IC50” value was 2.11 in [3], 3 - 4 in data set [7] and 18.23 in data set [6].

With `Clc1ccc2c(NCCCN=C3C4CC5CC(C4)CC3C5)ccnc2c1`, the selectivity ratio in data set [1] stood at 346. In addition, the Stability result in [8] was “Stable”; in data set [9], “Unstable”. For the same molecule, the IC50 in [2] came to 192 nM; in data set [4], 5 nM; in data set [5], 66400 nM. Also, the “Ratio IC50” value in [6] is 2.4.
